# Results reported in ChEMBL document CHEMBL3352173, “Optimization of pyrrolamide topoisomerase II inhibitors toward identification of an antibacterial clinical candidate (AZD5099)” (J Med Chem, 2014).
# Columns and labels:
# [1] = biological target: T1, ATP-binding cassette sub-family C member 2 (Rattus norvegicus, UniProt Q63120); assay: Stimulation of ATPase activity of rat Mrp2 assessed as inorganic phosphate
# [2] = Percentage unbound in mouse plasma; format: ADME, cell-free
# DNA gyrase subunit B = DNA gyrase subunit B (Staphylococcus aureus, UniProt P0A0K8); assay: Inhibition of ATPase activity of Staphylococcus aureus GyrB
# Sequence of DNA gyrase subunit B (P0A0K8 whole entry): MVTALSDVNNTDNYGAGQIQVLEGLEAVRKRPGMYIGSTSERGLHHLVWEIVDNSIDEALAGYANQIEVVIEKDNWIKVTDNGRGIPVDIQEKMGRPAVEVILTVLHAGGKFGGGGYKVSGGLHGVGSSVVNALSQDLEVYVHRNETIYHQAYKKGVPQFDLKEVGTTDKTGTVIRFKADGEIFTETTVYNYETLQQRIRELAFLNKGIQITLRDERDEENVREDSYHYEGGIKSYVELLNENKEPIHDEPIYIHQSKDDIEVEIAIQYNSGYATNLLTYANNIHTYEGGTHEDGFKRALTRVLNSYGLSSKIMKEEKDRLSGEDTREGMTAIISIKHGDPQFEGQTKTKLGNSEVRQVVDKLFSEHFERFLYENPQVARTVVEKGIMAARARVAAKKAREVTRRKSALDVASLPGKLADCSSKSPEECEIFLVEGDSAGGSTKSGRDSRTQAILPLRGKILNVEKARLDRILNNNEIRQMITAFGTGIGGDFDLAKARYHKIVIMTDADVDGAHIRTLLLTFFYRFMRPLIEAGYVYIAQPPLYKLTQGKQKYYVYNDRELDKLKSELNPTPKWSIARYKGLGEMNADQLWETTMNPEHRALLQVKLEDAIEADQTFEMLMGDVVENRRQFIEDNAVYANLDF
# Method in brief: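 IC50 was determined against S. aureus GyrB in the routine screening assay. The enzyme concentration limits resolution below 10 nM.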
# [3] = Clearance in Wistar rat at 10 mg/kg, iv; format: ADME, organism-based; set-up: dose 10 mg/kg, route intravenous; conditions: in vivo
# [4] = Dissociation constant, pKa of the compound; format: physicochemical
# [5] = Percentage unbound in rat plasma; format: ADME, cell-free
# Escherichia coli [6] = assay: Antimicrobial activity against Escherichia coli tolC- by broth microdilution/CLSI method; format: functional; conditions: Escherichia coli; read-out: MIC
# Moraxella catarrhalis = assay: Antimicrobial activity against Moraxella catarrhalis by broth microdilution/CLSI method; format: functional; conditions: Moraxella catarrhalis; read-out: MIC
# [7] = Bioavailability in Wistar rat at 10 mg/kg, […]; format: ADME, organism-based; conditions: in vivo
# [8] = Clearance in CD1 mouse at 10 mg/kg, iv; format: ADME, organism-based; set-up: dose 10 mg/kg, route intravenous; conditions: in vivo
# Staphylococcus aureus [9] = assay: Antimicrobial activity against methicillin, quinolone-resistant Staphylococcus aureus by broth microdilution/CLSI method; format: functional; conditions: Staphylococcus aureus; read-out: MIC
# [10] = biological target: T1, ATP-binding cassette sub-family C member 2; assay: Inhibition of ATPase activity of rat Mrp2 assessed as inorganic phosphate
# Streptococcus pneumoniae = assay: Antibacterial activity against Streptococcus pneumoniae by broth microdilution/CLSI method; format: functional; conditions: Streptococcus pneumoniae; read-out: MIC
# Escherichia coli [11] = assay: Antimicrobial activity against wild-type Escherichia coli Eco523 by broth microdilution/CLSI method; format: functional; conditions: Escherichia coli, Eco523; read-out: MIC
# [12] = Clearance in dog at 10 mg/kg, iv; format: ADME, organism-based, Canis lupus familiaris; set-up: dose 10 mg/kg, route intravenous; conditions: plasma
# [13] = biological target: T2, ATP-binding cassette sub-family C member 2 (Homo sapiens, UniProt Q92887); assay: Stimulation of ATPase activity of human MRP2 assessed as inorganic phosphate
# T2 sequence (Q92887 whole entry): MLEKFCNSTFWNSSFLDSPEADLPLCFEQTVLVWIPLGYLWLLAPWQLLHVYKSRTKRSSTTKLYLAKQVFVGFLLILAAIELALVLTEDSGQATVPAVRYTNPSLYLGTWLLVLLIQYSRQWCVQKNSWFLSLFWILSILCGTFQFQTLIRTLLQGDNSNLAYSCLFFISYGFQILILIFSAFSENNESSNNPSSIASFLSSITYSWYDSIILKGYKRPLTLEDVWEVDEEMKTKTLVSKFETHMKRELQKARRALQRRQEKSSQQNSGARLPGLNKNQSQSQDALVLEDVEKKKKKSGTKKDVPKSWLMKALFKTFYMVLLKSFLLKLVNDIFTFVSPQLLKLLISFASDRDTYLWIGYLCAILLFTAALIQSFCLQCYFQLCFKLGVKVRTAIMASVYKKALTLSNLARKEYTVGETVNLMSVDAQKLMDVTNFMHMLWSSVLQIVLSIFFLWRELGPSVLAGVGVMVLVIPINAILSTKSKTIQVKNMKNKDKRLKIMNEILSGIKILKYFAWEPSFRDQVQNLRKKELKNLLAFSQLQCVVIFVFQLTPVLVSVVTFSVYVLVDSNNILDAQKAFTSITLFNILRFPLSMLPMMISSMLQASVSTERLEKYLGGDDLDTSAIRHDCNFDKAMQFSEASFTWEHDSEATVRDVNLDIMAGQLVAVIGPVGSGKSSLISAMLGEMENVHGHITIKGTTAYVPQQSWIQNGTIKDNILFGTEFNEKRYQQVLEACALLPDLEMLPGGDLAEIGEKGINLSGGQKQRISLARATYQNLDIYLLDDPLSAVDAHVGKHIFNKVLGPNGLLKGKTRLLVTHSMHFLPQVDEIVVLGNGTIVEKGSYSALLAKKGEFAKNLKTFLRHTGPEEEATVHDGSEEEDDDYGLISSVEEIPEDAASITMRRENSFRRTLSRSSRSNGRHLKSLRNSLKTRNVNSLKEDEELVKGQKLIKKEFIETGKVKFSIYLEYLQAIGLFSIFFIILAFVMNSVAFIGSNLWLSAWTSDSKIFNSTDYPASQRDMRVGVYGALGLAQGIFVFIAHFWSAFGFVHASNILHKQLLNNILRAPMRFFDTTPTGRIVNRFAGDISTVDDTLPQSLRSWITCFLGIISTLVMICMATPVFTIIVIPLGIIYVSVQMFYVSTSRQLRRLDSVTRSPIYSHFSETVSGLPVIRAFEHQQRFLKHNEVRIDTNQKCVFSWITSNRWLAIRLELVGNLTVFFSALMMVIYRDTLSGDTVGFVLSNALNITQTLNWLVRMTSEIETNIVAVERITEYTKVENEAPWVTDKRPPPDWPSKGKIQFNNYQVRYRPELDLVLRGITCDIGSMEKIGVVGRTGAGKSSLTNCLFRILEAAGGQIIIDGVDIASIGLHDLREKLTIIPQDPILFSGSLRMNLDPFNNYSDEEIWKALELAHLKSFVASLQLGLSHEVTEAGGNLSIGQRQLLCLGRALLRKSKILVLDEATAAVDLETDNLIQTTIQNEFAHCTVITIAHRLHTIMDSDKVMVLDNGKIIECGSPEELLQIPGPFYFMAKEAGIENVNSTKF
# Staphylococcus aureus [14] = assay: Antimicrobial activity against methicillin-sensitive Staphylococcus aureus by broth microdilution/CLSI method; format: functional; conditions: Staphylococcus aureus; read-out: MIC
# Streptococcus pyogenes = assay: Antimicrobial activity against Streptococcus pyogenes by broth microdilution/CLSI method; format: functional
# [15] = Clearance in TR-negative Wistar rat at 10 mg/kg, iv; format: ADME, organism-based; set-up: dose 10 mg/kg, route intravenous; conditions: in vivo
# [16] = Percentage unbound in dog plasma; format: ADME, cell-free, Canis lupus familiaris
# [17] = biological target: T2, ATP-binding cassette sub-family C member 2; assay: Inhibition of ATPase activity of human MRP2 assessed as inorganic phosphate
# Haemophilus influenzae = assay: Antimicrobial activity against Haemophilus influenzae by broth microdilution/CLSI method; format: functional; conditions: Haemophilus influenzae; read-out: MIC
# [18] = Clearance in rat at 10 mg/kg, iv; format: ADME, organism-based; set-up: dose 10 mg/kg, route intravenous; conditions: in vivo
# [19] = Solubility of the compound; format: physicochemical
# Staphylococcus aureus [20] = assay: Antibacterial activity against methicillin-sensitive Staphylococcus aureus ARC516 infected in neutropenic CD1 mouse thigh model assessed as decrease in bacterial viable counts at 30 mg/kg, ip q24; format: functional; conditions: route intraperitoneal
# [21] = Bioavailability in CD1 mouse at 10 mg/kg, […]; format: ADME, organism-based; conditions: in vivo
# [22] = Ratio of MIC for methicillin, quinolone-resistant Staphylococcus aureus to fraction unbound in human plasma; format: ADME
# [23] = Percentage unbound in human plasma; format: ADME, cell-free
# [24] = Bioavailability in dog at 10 mg/kg, iv; format: ADME, organism-based, Canis lupus familiaris; conditions: plasma
# [25] = AUC in methicillin-sensitive Staphylococcus aureus ARC516 infected in neutropenic CD1 mouse thigh model at 30 mg/kg, ip q24; format: ADME, organism-based; set-up: dose 30 mg/kg, route intraperitoneal; conditions: in vivo
# Staphylococcus aureus [26] = assay: Antibacterial activity against methicillin-sensitive Staphylococcus aureus ARC516 infected in ip dosed neutropenic CD1 mouse thigh model assessed as decrease in bacterial viable counts treated for q24; format: functional; conditions: ARC516, Thigh muscle
# Mus musculus = assay: fAUC in methicillin-sensitive Staphylococcus aureus ARC516 infected in neutropenic CD1 mouse thigh model at 30 mg/kg, ip q24; format: ADME, organism-based; set-up: dose 30 mg/kg, route intraperitoneal; conditions: in vivo
# [27] = Octanol-phosphate buffer distribution coefficient, log D of the compound at pH 7.4 by shake flask method; format: physicochemical
# T1 sequence (Q63120 whole entry): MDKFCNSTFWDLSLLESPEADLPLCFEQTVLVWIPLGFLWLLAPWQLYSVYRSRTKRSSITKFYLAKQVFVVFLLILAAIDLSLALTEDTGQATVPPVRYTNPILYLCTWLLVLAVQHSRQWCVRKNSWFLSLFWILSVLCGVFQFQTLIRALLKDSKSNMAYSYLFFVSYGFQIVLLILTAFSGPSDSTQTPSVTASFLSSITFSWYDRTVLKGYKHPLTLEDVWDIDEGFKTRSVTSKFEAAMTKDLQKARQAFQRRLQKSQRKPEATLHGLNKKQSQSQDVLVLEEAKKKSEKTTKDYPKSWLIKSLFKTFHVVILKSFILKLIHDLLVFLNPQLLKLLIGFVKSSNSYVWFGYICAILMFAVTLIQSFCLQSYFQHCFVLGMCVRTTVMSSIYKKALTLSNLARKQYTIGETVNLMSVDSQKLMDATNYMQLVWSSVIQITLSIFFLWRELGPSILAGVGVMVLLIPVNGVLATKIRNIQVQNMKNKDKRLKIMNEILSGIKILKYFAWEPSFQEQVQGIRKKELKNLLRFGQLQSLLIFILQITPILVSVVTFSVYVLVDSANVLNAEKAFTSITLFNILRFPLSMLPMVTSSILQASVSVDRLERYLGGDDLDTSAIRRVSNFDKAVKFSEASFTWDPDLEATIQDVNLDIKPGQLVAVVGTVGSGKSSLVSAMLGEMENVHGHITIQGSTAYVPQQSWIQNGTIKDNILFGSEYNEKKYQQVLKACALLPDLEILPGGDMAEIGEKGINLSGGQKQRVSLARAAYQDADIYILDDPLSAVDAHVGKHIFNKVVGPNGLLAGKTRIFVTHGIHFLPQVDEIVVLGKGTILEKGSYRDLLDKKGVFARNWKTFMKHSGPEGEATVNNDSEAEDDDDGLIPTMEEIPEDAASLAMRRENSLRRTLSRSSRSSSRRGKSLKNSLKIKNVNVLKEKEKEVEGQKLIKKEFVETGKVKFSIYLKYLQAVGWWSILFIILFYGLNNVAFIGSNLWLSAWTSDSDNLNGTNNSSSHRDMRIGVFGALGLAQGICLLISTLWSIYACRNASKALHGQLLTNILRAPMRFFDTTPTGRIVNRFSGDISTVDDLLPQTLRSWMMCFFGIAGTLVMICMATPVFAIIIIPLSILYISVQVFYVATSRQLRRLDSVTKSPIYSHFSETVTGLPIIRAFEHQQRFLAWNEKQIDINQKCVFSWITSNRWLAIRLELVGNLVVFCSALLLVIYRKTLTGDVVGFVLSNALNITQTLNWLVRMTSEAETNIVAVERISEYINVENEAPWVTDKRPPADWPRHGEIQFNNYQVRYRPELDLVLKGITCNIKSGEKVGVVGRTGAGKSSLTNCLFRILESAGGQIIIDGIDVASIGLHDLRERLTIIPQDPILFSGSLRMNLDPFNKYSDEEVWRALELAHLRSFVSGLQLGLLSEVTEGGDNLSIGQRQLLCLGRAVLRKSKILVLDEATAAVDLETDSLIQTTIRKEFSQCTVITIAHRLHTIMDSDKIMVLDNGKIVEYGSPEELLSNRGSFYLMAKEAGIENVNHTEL
SMILES,EC50 [1],fraction unbound [2],IC50 (DNA gyrase subunit B),clearance [3],pKa [4],fraction unbound [5],MIC (Escherichia coli [6]),MIC (Moraxella catarrhalis),clearance [8],MIC (Staphylococcus aureus [9]),IC50 [10],MIC (Streptococcus pneumoniae),MIC (Escherichia coli [11]),clearance [12],EC50 [13],MIC (Staphylococcus aureus [14]),MIC (Streptococcus pyogenes),clearance [15],fraction unbound [16],IC50 [17],also measured
Cc1[nH]c(C(=O)NC2CCN(c3ncc(C(=O)O)s3)CC2)c(Cl)c1Cl,27 µM,0.089,0.062 µM,78 mL/min/kg,3.4,0.086,0.22 µg/mL,2.2 µg/mL,15.5 mL/min/kg,13 µg/mL,> 200 µM,0.81 µg/mL,> 64 µg/mL,3 mL/min/kg,145 µM,11 µg/mL,0.79 µg/mL,20 mL/min/kg,0.12,> 200 µM,bioavailability [7]: 6.7%; MIC (Haemophilus influenzae): 0.5 µg/mL
COCC(COC)NC(=O)c1nc(N2CC[C@@H](NC(=O)c3[nH]c(C)c(Cl)c3Cl)[C@@H](OC)C2)sc1C(=O)O,> 200 µM,0.042,< 0.01 µM,13 mL/min/kg,4.5,0.038,1.3 µg/mL,< 0.008 µg/mL,5.35 mL/min/kg,0.049 µg/mL,75 µM,0.016 µg/mL,23 µg/mL,1.6 mL/min/kg,> 200 µM,0.05 µg/mL,0.016 µg/mL,3 mL/min/kg,0.12,200 µM,clearance [18]: 18 mL/min/kg; solubility [19]: 860 µM; deltalog10CFU (Staphylococcus aureus [20]): -0.16; bioavailability [21]: 25%; Ratio [22]: 2.3; fraction unbound [23]: 0.021; bioavailability [24]: 29%; AUC [25]: 148 µg·h/mL; MIC (Staphylococcus aureus [26]): 0.03 µg/mL; fAUC (Mus musculus): 6.26 µg·h/mL; logD [27]: 1; MIC (Haemophilus influenzae): 0.1 µg/mL
